Source: ChEMBL document CHEMBL1123888, “Aldosterone antagonists. 2. Synthesis and biological activities of 11,12-dehydropregnane derivatives” (J Med Chem, 1987)
Active and inactive are the calls of the source. No cut-off for these calls is given here.

What was measured:
[1] = biological target: T1, Mineralocorticoid receptor (Rattus norvegicus) (UniProt P22199); experiment: Relative binding affinity against Mineralocorticoid Receptor in Male Sprague-Dawley rats
T1 sequence (whole entry): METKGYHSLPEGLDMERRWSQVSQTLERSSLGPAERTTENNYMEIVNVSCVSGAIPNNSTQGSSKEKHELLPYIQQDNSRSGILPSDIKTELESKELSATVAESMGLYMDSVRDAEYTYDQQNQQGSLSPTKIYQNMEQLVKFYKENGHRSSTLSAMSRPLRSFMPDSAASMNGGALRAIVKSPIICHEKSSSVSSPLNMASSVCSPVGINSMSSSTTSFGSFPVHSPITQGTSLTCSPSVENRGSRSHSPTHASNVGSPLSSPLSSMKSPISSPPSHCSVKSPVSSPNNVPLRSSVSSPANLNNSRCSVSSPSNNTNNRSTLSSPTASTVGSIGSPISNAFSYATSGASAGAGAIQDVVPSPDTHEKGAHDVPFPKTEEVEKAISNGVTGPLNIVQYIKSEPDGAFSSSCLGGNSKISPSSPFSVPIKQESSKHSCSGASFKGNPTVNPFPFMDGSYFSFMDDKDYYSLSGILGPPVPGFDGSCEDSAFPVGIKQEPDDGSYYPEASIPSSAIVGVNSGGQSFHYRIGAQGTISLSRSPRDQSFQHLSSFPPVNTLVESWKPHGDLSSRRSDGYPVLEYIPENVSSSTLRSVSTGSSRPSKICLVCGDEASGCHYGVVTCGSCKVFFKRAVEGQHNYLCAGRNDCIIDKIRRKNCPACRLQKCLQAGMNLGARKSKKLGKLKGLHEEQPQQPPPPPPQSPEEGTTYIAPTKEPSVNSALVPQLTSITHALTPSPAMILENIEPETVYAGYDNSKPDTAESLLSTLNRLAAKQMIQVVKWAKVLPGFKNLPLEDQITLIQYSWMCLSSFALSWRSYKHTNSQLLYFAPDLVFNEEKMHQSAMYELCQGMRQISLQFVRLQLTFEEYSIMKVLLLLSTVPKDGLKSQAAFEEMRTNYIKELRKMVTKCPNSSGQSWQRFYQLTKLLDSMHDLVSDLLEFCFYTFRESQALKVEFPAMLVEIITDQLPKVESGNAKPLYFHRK
In short: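 Renal cytosol from male Sprague-Dawley rats (4-8 weeks) adrenalectomized bilaterally 1 or 2 days earlier. Incubated with various competitor concentrations and about 1 nM [3H]aldosterone, for 42-48 h at 0 °C or 100-120 min at 25 °C. Charcoal (DCC) separation of bound and free.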

[2] = biological target: T1, Mineralocorticoid receptor (Rattus norvegicus); experiment: In vivo relative Mineralocorticoid activity in Male Sprague-Dawley rats; format: functional, organism-based
[3] = biological target: T1, Mineralocorticoid receptor (Rattus norvegicus); experiment: Relative binding affinity to the rat mineralocorticoid receptor determined in rat renal cytosol using [3]Ald as ligand
In short: (§1)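 Renal cytosol came from male Sprague-Dawley rats (4-8 weeks) adrenalectomized bilaterally 1 or 2 days earlier. It was incubated with various competitor concentrations and about 1 nM [3H]Ald for 42-48 h at 0 °C or 100-120 min at 25 °C. Bound and free steroid were separated by DCC.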

[4] = biological target: T1, Mineralocorticoid receptor (Rattus norvegicus); experiment: Relative binding affinity against mineralocorticoid receptor determined in rat renal cytosol using [3]Ald as ligand; in short: as §1
[5] = biological target: T1, Mineralocorticoid receptor (Rattus norvegicus); experiment: Relative potency compared to Aldosterone; Range is 177-1340; format: functional
[6] = biological target: T1, Mineralocorticoid receptor (Rattus norvegicus); experiment: Antagonist activity against Mineralocorticoid receptor was determined after subcutaneous administration in Male Sprague Dawley rats; format: functional, organism-based
In short: (§2)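 Male rats were bilaterally adrenalectomized (bioassay modified from Kagawa). Ald (1 µg/kg) was given sc, immediately followed by test compound in sesame oil sc or orally. Urine was collected from 2 to 6 h after steroid. Potency came from the urinary Na/K ratio of sample versus control, with 95% confidence limits.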

[7] = species on record: Rattus norvegicus; experiment: Displacement of [3H]promegestone from progestin receptor of rat uterine cytosol at 0 degree Centigrade
In short: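 Uteri from estradiol-primed rats supplied the cytosol. It was incubated with various competitor concentrations and about 1 nM [3H]promegestone for 16-20 h at 0 °C. Bound and free steroid were separated by DCC. RBA (progesterone = 100%) = 100 × ratio of the 50%-inhibition concentrations of standard and competitor.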

[8] = biological target: T1, Mineralocorticoid receptor (Rattus norvegicus); experiment: Agonist activity against Mineralocorticoid receptor was determined after subcutaneous administration in Male Sprague Dawley rats; (+) =positive; format: functional, organism-based; details: filed as agonist
[9] = biological target: T1, Mineralocorticoid receptor (Rattus norvegicus); experiment: Relative potency compared to Aldosterone;Range 14-224; format: functional
[10] = biological target: T2, Progesterone receptor (Rattus norvegicus) (UniProt Q63449); experiment: Relative binding affinity against progesterone receptor determined in rat […] cytosol using [3H]DHT as ligand
T2 sequence (whole entry): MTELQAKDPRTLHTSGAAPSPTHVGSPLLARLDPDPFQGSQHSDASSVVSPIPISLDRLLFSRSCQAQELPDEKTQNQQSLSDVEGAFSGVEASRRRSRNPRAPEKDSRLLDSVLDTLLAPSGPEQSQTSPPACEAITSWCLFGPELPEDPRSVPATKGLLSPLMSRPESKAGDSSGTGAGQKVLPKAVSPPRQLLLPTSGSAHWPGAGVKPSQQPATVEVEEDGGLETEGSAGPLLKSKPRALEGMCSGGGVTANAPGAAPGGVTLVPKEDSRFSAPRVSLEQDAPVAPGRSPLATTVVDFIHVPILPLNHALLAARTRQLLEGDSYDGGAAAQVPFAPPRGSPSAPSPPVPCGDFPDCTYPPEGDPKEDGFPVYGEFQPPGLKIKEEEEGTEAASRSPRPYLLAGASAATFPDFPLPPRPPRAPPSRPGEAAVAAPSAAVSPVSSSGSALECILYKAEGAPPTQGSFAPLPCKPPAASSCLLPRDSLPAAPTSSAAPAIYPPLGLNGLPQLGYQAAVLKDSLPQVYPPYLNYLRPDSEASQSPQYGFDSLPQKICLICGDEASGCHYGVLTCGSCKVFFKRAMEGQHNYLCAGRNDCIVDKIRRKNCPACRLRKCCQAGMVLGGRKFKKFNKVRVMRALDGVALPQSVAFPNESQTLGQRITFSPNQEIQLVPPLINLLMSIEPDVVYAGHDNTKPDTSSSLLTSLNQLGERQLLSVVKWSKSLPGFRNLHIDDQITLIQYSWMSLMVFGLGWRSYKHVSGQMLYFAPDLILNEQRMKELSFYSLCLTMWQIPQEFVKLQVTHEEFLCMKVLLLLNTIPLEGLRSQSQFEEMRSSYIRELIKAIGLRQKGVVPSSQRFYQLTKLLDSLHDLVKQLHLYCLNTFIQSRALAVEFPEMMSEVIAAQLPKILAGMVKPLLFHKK

[11] = biological target: T1, Mineralocorticoid receptor (Rattus norvegicus); experiment: Antagonist activity against Mineralocorticoid receptor after oral administration in Male Sprague Dawley rats; (-) = negative; format: functional, organism-based; in short: as §2
[12] = biological target: T1, Mineralocorticoid receptor (Rattus norvegicus); experiment: Relative potency compared to Aldosterone;Range is 1.2-1.6; format: functional
[13] = biological target: T1, Mineralocorticoid receptor (Rattus norvegicus); experiment: Antagonist activity against Mineralocorticoid receptor after po administration in Male Sprague Dawley rats; (+) =positive; format: functional, organism-based; details: filed as antagonist; in short: as §2
[14] = biological target: T1, Mineralocorticoid receptor (Rattus norvegicus); experiment: Agonist activity against Mineralocorticoid receptor after subcutaneous administration in Male Sprague Dawley rats; (-) = negative; format: functional, organism-based
[15] = biological target: T1, Mineralocorticoid receptor (Rattus norvegicus); experiment: Antagonist activity against Mineralocorticoid receptor after subcutaneous administration in Male Sprague Dawley rats; (+) =positive; format: functional, organism-based; details: filed as antagonist; in short: as §2
[16] = biological target: T1, Mineralocorticoid receptor (Rattus norvegicus); experiment: Relative anti-mineralocorticoid potency compared to Spironolactone after oral administration; format: functional, organism-based; in short: as §2
[17] = biological target: T1, Mineralocorticoid receptor (Rattus norvegicus); experiment: Relative potency compared to Aldosterone;Range 4.3-23; format: functional

With `C[C@]12CC[C@H]3[C@@H](CCC4=CC(=O)CC[C@@]43C)[C@@H]1CC[C@@H]2C(=O)CO` the RBA [1] was 58% and the Relative activity [2] was 1.

`CC12CCC(=O)C=C1CCC1C2C=CC2(C)C1CC[C@@]21CCC(=O)O1` (stereo partly specified) gave an RBA [3] of 440%, an RBA [4] of 570% and a Relative potency [5] of 177. For the same molecule, the Activity [6] was “inactive”, the RBA [7] was 53% and the Activity [8] was “Agonist”.

In the case of `CC12CCC(=O)C=C1C1CC1C1C2C=CC2(C)C1CC[C@@]21CCC(=O)O1` (stereo partly specified), the RBA [3] is reported as 30%, the Relative potency [9] is reported as 14 and the RBA [4] is reported as 580%. For the same molecule, the Activity [6] was “inactive”, the RBA [7] was 56% and the Activity [8] was “Agonist”.

With `CC12C=CC(=O)C=C1C1CC1C1C2C=CC2(C)C1C1CC1[C@@]21CCC(=O)O1` (stereo partly specified) the RBA [10] was 150%, the Activity [11] was “inactive” and the RBA [3] was 480%. The RBA [4] was 250%, the Activity [6] was “inactive” and the Relative potency [12] was 1.2. For the same molecule, the Activity [13] was “Antagonist”.

`CC12CCC(=O)C=C1[C@H]1C[C@H]1C1C2C=CC2(C)C1CC[C@@]21CCC(=O)O1` (stereo partly specified) was tested, and the Activity [14] was “inactive”, the RBA [10] was 6.7% and the RBA [3] was 110%. For the same molecule, the RBA [4] was 88%, the Activity [15] was “Antagonist” and the Relative potency [16] was 1.48.

In the case of `CC(=O)S[C@@H]1CC2=CC(=O)C=CC2(C)C2C=CC3(C)C(C4CC4[C@@]34CCC(=O)O4)C21` (stereo partly specified), the RBA [10] is reported as 23%, the Activity [11] is reported as “inactive” and the Relative potency [17] is reported as 4.3. The RBA [3] was 350%, the RBA [4] was 91% and the Activity [6] was “inactive”. The Activity [13] was “Antagonist”.

`C[C@]12C[C@H](O)[C@H]3[C@@H](CCC4=CC(=O)CC[C@@]43C)[C@@H]1CC[C@@H]2C(=O)CO` gave an RBA [1] of 14% and a Relative activity [2] of 0.14.
